Reference: ChEMBL document CHEMBL1641447, “Rational design and synthesis of potent aminoglycoside antibiotics against resistant bacterial strains” (2011)
In brackets after ≈: the same amount, converted by molar mass.

Experiments:
Format in all cases: functional
Enterococcus faecalis = assay: Antibacterial activity against Enterococcus faecalis ATCC 29212 after 16-20 hrs by microdilution broth method
Outline: (§1)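 CLSI broth microdilution with test agents as hydrochloride salts (HPLC purity over 98%), twofold dilutions in 96-well trays. Actively growing broth cultures were diluted to McFarland 0.5 for the inoculum. Trays were covered and incubated at 37 °C for 16–20 h. MIC (µg/mL) was the lowest concentration without visible growth; triplicate runs.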

Staphylococcus aureus [1] = assay: Antibacterial activity against methicillin-resistant Staphylococcus aureus ATCC 33591 after 16-20 hrs by microdilution broth method
Outline: (§2)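 CLSI broth microdilution on hydrochloride salts (HPLC purity over 98%). Actively growing broth cultures were adjusted to McFarland 0.5 and added to 2-fold drug dilutions to give a final inoculum of […]. Trays were covered and incubated at 37 °C for 16–20 h. MIC ([…]) was taken as the lowest concentration preventing visible growth. Tests were run in triplicate.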

Escherichia coli [2] = assay: Antibacterial activity against Escherichia coli BL21 expressing pET29a engineering strain expressing APH(30)-Ia after 16-20 hrs by microdilution broth method; outline: as §2
Staphylococcus aureus [3] = assay: Antibacterial activity against Staphylococcus aureus ATCC 29213 after 16-20 hrs by microdilution broth method; outline: as §1
Mortierella alpina = assay: Antibacterial activity against Mortierella alpina ATCC 32221 after 16-20 hrs by microdilution broth method
Klebsiella pneumoniae = assay: Antibacterial activity against Klebsiella pneumoniae ATCC 700603 after 16-20 hrs by microdilution broth method; outline: as §1
[4] = test system: Staphylococcus epidermidis; assay: Antibacterial activity against Staphylococcus epidermidis 07-9 clinical isolate expressing APH(30)-IIIa after 16-20 hrs by microdilution broth method
Outline: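 Clinical isolate from a Beijing Friendship Hospital patient (2007), with aph(3′)-IIIa confirmed by PCR. CLSI broth microdilution with hydrochloride salts in twofold dilutions, inoculum from actively growing culture at McFarland 0.5, 37 °C for 16–20 h in covered trays. MIC (µg/mL) was the lowest concentration inhibiting visible growth; triplicate runs.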

[5] = test system: Staphylococcus epidermidis; assay: Antibacterial activity against Staphylococcus epidermidis ATCC 12228 after 16-20 hrs by microdilution broth method; outline: as §1
[6] = test system: Staphylococcus epidermidis; assay: Antibacterial activity against methicillin-resistant isolate Staphylococcus epidermidis 08-18 after 16-20 hrs by microdilution broth method; outline: as §2
Escherichia coli [7] = assay: Antibacterial activity against Escherichia coli ATCC 35218 after 16-20 hrs by microdilution broth method; outline: as §1
Escherichia coli [8] = assay: Antibacterial activity against Escherichia coli ATCC 25922 after 16-20 hrs by microdilution broth method; outline: as §1
Pseudomonas aeruginosa = assay: Antibacterial activity against Pseudomonas aeruginosa ATCC 27853 after 16-20 hrs by microdilution broth method; outline: as §1

With `Cc1ccccc1C(=O)NCC(=O)N[C@H]1[C@H](O)[C@@H](N)[C@@H](O[C@H]2[C@H](O)[C@@H](O[C@H]3O[C@H](CO)[C@@H](O)[C@H](N)[C@H]3O)[C@H](N)C[C@@H]2N)O[C@@H]1CN` the MIC (Enterococcus faecalis) was 64 µg/mL (≈ 97.3 µM), the MIC (Staphylococcus aureus [1]) was 64 µg/mL (≈ 97.3 µM) and the MIC (Escherichia coli [2]) was > 128 µg/mL. For the same compound, the MIC (Staphylococcus aureus [3]) was 2 µg/mL (≈ 3.04 µM), the MIC (Mortierella alpina) was > 128 µg/mL and the MIC (Klebsiella pneumoniae) was 64 µg/mL (≈ 97.3 µM). For the same compound, the MIC [4] was > 128 µg/mL, the MIC [5] was 0.5 µg/mL (≈ 0.76 µM) and the MIC [6] was 8 µg/mL (≈ 12.2 µM). For the same compound, the MIC (Escherichia coli [7]) was 4 µg/mL (≈ 6.08 µM), the MIC (Escherichia coli [8]) was 4 µg/mL (≈ 6.08 µM) and the MIC (Pseudomonas aeruginosa) was 32 µg/mL (≈ 48.7 µM).
For `CC(=O)N[C@H]1[C@H](O)[C@@H](N)[C@@H](O[C@H]2[C@H](O)[C@@H](O[C@H]3O[C@H](CO)[C@@H](O)[C@H](N)[C@H]3O)[C@H](N)C[C@@H]2N)O[C@@H]1CN`, the MIC (Enterococcus faecalis) was > 128 µg/mL, the MIC (Staphylococcus aureus [1]) was 16 µg/mL (≈ 30.5 µM) and the MIC (Escherichia coli [2]) was 128 µg/mL (≈ 244 µM). For the same compound, the MIC (Staphylococcus aureus [3]) was 2 µg/mL (≈ 3.81 µM), the MIC (Mortierella alpina) was > 128 µg/mL and the MIC (Klebsiella pneumoniae) was 2 µg/mL (≈ 3.81 µM). For the same compound, the MIC [4] was > 128 µg/mL, the MIC [5] was 0.5 µg/mL (≈ 0.953 µM) and the MIC [6] was 2 µg/mL (≈ 3.81 µM). The MIC (Escherichia coli [7]) was 8 µg/mL (≈ 15.3 µM), the MIC (Escherichia coli [8]) was 2 µg/mL (≈ 3.81 µM) and the MIC (Pseudomonas aeruginosa) was 4 µg/mL (≈ 7.63 µM).
In the case of `NCCCC(=O)N[C@H]1[C@H](O)[C@@H](N)[C@@H](O[C@H]2[C@H](O)[C@@H](O[C@H]3O[C@H](CO)[C@@H](O)[C@H](N)[C@H]3O)[C@H](N)C[C@@H]2N)O[C@@H]1CN`, the MIC (Enterococcus faecalis) was 32 µg/mL (≈ 56.4 µM), the MIC (Staphylococcus aureus [1]) was 2 µg/mL (≈ 3.52 µM) and the MIC (Escherichia coli [2]) was 8 µg/mL (≈ 14.1 µM). The MIC (Staphylococcus aureus [3]) was 0.25 µg/mL (≈ 0.44 µM), the MIC (Mortierella alpina) was > 128 µg/mL and the MIC (Klebsiella pneumoniae) was 1 µg/mL (≈ 1.76 µM). The MIC [4] was 32 µg/mL (≈ 56.4 µM), the MIC [5] was < 0.06 µg/mL and the MIC [6] was 0.25 µg/mL (≈ 0.44 µM). For the same compound, the MIC (Escherichia coli [7]) was 1 µg/mL (≈ 1.76 µM), the MIC (Escherichia coli [8]) was 1 µg/mL (≈ 1.76 µM) and the MIC (Pseudomonas aeruginosa) was 0.5 µg/mL (≈ 0.881 µM).
For `CN(C)[C@H]1[C@H](O)[C@@H](N)[C@@H](O[C@H]2[C@H](O)[C@@H](O[C@H]3O[C@H](CO)[C@@H](O)[C@H](N)[C@H]3O)[C@H](N)C[C@@H]2N)O[C@@H]1CN`, the MIC (Enterococcus faecalis) was > 128 µg/mL, the MIC (Staphylococcus aureus [1]) was > 128 µg/mL and the MIC (Escherichia coli [2]) was > 128 µg/mL. The MIC (Staphylococcus aureus [3]) was 32 µg/mL (≈ 62.7 µM), the MIC (Mortierella alpina) was > 128 µg/mL and the MIC (Klebsiella pneumoniae) was 64 µg/mL (≈ 125 µM). The MIC [4] was > 128 µg/mL, the MIC [5] was 16 µg/mL (≈ 31.3 µM) and the MIC [6] was 32 µg/mL (≈ 62.7 µM). The MIC (Escherichia coli [7]) was 64 µg/mL (≈ 125 µM), the MIC (Escherichia coli [8]) was 128 µg/mL (≈ 251 µM) and the MIC (Pseudomonas aeruginosa) was > 128 µg/mL.
In the case of `NC[C@@H]1O[C@@H](O[C@H]2[C@H](O)[C@@H](O[C@H]3O[C@H](CO)[C@@H](O)[C@H](N)[C@H]3O)[C@H](N)C[C@@H]2N)[C@@H](O)[C@H](O)[C@H]1O` [KANAMYCIN A], the MIC (Enterococcus faecalis) was 64 µg/mL (≈ 132 µM), the MIC (Staphylococcus aureus [1]) was 128 µg/mL (≈ 264 µM) and the MIC (Escherichia coli [2]) was > 128 µg/mL. For the same compound, the MIC (Staphylococcus aureus [3]) was 2 µg/mL (≈ 4.13 µM), the MIC (Mortierella alpina) was > 128 µg/mL and the MIC (Klebsiella pneumoniae) was 64 µg/mL (≈ 132 µM). For the same compound, the MIC [4] was > 128 µg/mL, the MIC [5] was 1 µg/mL (≈ 2.06 µM) and the MIC [6] was 8 µg/mL (≈ 16.5 µM). For the same compound, the MIC (Escherichia coli [7]) was 4 µg/mL (≈ 8.26 µM), the MIC (Escherichia coli [8]) was 2 µg/mL (≈ 4.13 µM) and the MIC (Pseudomonas aeruginosa) was > 128 µg/mL.
`NC[C@H]1O[C@H](O[C@H]2[C@H](O)[C@@H](O[C@H]3O[C@H](CO)[C@@H](O)[C@H](N)[C@H]3O)[C@H](N)C[C@@H]2N)[C@H](N)[C@@H](O)[C@@H]1NC(=O)C1CCCCC1` showed an MIC (Enterococcus faecalis) of 64 µg/mL (≈ 108 µM), an MIC (Staphylococcus aureus [1]) of 4 µg/mL (≈ 6.75 µM) and an MIC (Escherichia coli [2]) of 64 µg/mL (≈ 108 µM). For the same compound, the MIC (Staphylococcus aureus [3]) was 1 µg/mL (≈ 1.69 µM), the MIC (Mortierella alpina) was > 128 µg/mL and the MIC (Klebsiella pneumoniae) was 32 µg/mL (≈ 54 µM). The MIC [4] was > 128 µg/mL, the MIC [5] was 0.25 µg/mL (≈ 0.422 µM) and the MIC [6] was 1 µg/mL (≈ 1.69 µM). The MIC (Escherichia coli [7]) was 2 µg/mL (≈ 3.37 µM), the MIC (Escherichia coli [8]) was 2 µg/mL (≈ 3.37 µM) and the MIC (Pseudomonas aeruginosa) was 8 µg/mL (≈ 13.5 µM).
Compound `NC[C@H]1O[C@H](O[C@H]2[C@H](O)[C@@H](O[C@H]3O[C@H](CO)[C@@H](O)[C@H](N)[C@H]3O)[C@H](N)C[C@@H]2N)[C@H](N)[C@@H](O)[C@@H]1NC(=O)C1CCNCC1` has an MIC (Enterococcus faecalis) of 128 µg/mL (≈ 216 µM), an MIC (Staphylococcus aureus [1]) of 2 µg/mL (≈ 3.37 µM) and an MIC (Escherichia coli [2]) of 4 µg/mL (≈ 6.74 µM). For the same compound, the MIC (Staphylococcus aureus [3]) was 1 µg/mL (≈ 1.68 µM), the MIC (Mortierella alpina) was > 128 µg/mL and the MIC (Klebsiella pneumoniae) was 8 µg/mL (≈ 13.5 µM). The MIC [4] was 128 µg/mL (≈ 216 µM), the MIC [5] was 0.25 µg/mL (≈ 0.421 µM) and the MIC [6] was 0.25 µg/mL (≈ 0.421 µM). For the same compound, the MIC (Escherichia coli [7]) was 2 µg/mL (≈ 3.37 µM), the MIC (Escherichia coli [8]) was 2 µg/mL (≈ 3.37 µM) and the MIC (Pseudomonas aeruginosa) was 2 µg/mL (≈ 3.37 µM).
With `NC[C@H]1O[C@H](O[C@H]2[C@H](O)[C@@H](O[C@H]3O[C@H](CO)[C@@H](O)[C@H](N)[C@H]3O)[C@H](N)C[C@@H]2N)[C@H](N)[C@@H](O)[C@@H]1O` [BEKANAMYCIN] the MIC (Enterococcus faecalis) was 64 µg/mL (≈ 132 µM), the MIC (Staphylococcus aureus [1]) was > 128 µg/mL and the MIC (Escherichia coli [2]) was 64 µg/mL (≈ 132 µM). For the same compound, the MIC (Staphylococcus aureus [3]) was 1 µg/mL (≈ 2.07 µM), the MIC (Mortierella alpina) was > 128 µg/mL and the MIC (Klebsiella pneumoniae) was 16 µg/mL (≈ 33.1 µM). The MIC [4] was > 128 µg/mL, the MIC [5] was 0.25 µg/mL (≈ 0.517 µM) and the MIC [6] was 32 µg/mL (≈ 66.2 µM). The MIC (Escherichia coli [7]) was 4 µg/mL (≈ 8.27 µM), the MIC (Escherichia coli [8]) was 4 µg/mL (≈ 8.27 µM) and the MIC (Pseudomonas aeruginosa) was 64 µg/mL (≈ 132 µM).
